Reference: PMC9527016 (Toxicology letters, 2020)

Columns and labels:
[1] = tested on: alanine peptide Ac-RFAAAAA-COOH; assay: Alanine peptide signal, HPLC-TOF-MS; assay type: biochemical
Method in brief: (§1)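 Peptide mixtures are separated on a C18 column (2.1×150 mm, 1.7 μm) at 60 °C and 0.4 mL/min. Mobile phases are water and acetonitrile with 0.1% formic acid, run over a 22 min gradient. Detection is by positive-mode ESI-TOF MS over m/z 150–1700. Seven concentrations of test compound are tested. Integrated lysine or alanine peptide area is normalised to the DMSO control.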

[2] = tested on: lysine peptide Ac-RFAAKAA-COOH; assay: Lysine peptide depletion, RapidFire-MS/MS DPRA; assay type: biochemical
Method in brief: (§2)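 Lysine peptide (Ac-RFAAKAA-COOH) and alanine internal-standard peptide are mixed, each at 0.5 mM final, in acetate ammonia buffer pH 10.2. Test compound in DMSO […] is added in a 384-well plate and incubated 24 h at room temperature. The range is 12 μM–50 mM or 25 μM–100 mM. Samples are diluted to 0.05 μM, then analysed by C4 SPE with triple-quadrupole MRM. Peptide area is normalised to DMSO wells.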

[3] = tested on: lysine peptide Ac-RFAAKAA-COOH; assay: Lysine peptide depletion, HPLC-TOF-MS; assay type: biochemical
Method in brief: as §1

[4] = tested on: alanine peptide Ac-RFAAAAA-COOH; assay: Alanine peptide; assay type: biochemical
Method in brief: as §2

[5] = Precipitation in lysine peptide buffer; assay type: physicochemical; details: 100 mM added into the lysine peptide buffer
[6] = tested on: cysteine peptide Ac-RFAACAA-COOH; assay: Cysteine peptide depletion, RapidFire-MS/MS DPRA; assay type: biochemical; details: for Detection as sensitizer in the cysteine peptide depletion assay: threshold defined by OECD test guideline 442C
[7] = tested on: lysine peptide; details: cited from earlier work
[8] = tested on: cysteine peptide Ac-RFAACAA-COOH; assay: Confirmation of chemical-cysteine peptide adduct by HPLC-TOF-MS; assay type: biochemical; details: HPLC-TOF-MS after 24 h incubation; Figure 6
Method in brief: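 Cysteine peptide (Ac-RFAACAA-COOH) is mixed with alanine peptide and incubated with test compound for 24 h. The mixture is run by C18 LC (60 °C, 0.4 mL/min, 22 min water/acetonitrile 0.1% formic acid gradient) with positive-mode ESI-TOF MS over m/z 150–1700. Total ion chromatograms are recorded, and mass spectra of selected peaks are inspected for adduct or peptide dimer masses.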

## O=CCCCC=O [Glutaraldehyde]
[1]; Figure 5D
  Alanine peptide signal vs concentration, HPLC-TOF-MS: decreased in a concentration-dependent manner
[2]
  Depletion of the lysine peptide at the highest tested concentrations: more than 50%
[2]; lysine peptide area only, Figure 5E
  Lysine peptide signal vs concentration, RapidFire-MS/MS: decreased in a concentration-dependent manner
[3]; Figure 5E
  Lysine peptide signal vs concentration, HPLC-TOF-MS: decreased in a concentration-dependent manner
[4]; Figure 5D
  Alanine peptide signal vs concentration, RapidFire-MS/MS: decreased in a concentration-dependent manner

## CCCOC(=O)c1cc(O)c(O)c(O)c1 [Propyl gallate]
[2]
  Depletion of the lysine peptide at the highest tested concentrations: more than 50%

## CCCCCCCCCCCCCCCC(=O)Cl [Palmitoyl chloride]
[5]
  Precipitation on addition to lysine peptide buffer: immediate precipitation
[6]
  Detection as sensitizer in the cysteine peptide depletion assay: not detected
[7]; ref No, O.T., 2015
  Lysine peptide depletion (literature): almost completely depleted lysine peptide

## C=CC(=O)OCCO [Hydroxyethyl acrylate]
[2]
  Depletion of the lysine peptide at the highest tested concentrations: more than 50%

## C=CC(=O)OCC [Ethyl acrylate]
[2]
  Depletion of the lysine peptide at the highest tested concentrations: more than 50%
[6]
  Detection as sensitizer in the cysteine peptide depletion assay: not detected

## C=C(C)C(=O)OCCOC(=O)C(=C)C [Ethylene glycol dimethacrylate]
[8]
  Adduct formation with cysteine peptide: formed adduct peak with cysteine peptide

## O=CCc1ccccc1 [Phenylacetaldehyde]
[6]
  Detection as sensitizer in the cysteine peptide depletion assay: not detected

## CCCCCCCCCCCCOC(=O)c1cc(O)c(O)c(O)c1 [Dodecyl gallate]
[6]
  Detection as sensitizer in the cysteine peptide depletion assay: not detected

## Oc1ccc(O)cc1 [Hydroquinone]
[2]
  Depletion of the lysine peptide at the highest tested concentrations: more than 50%
[7]; at 0.5 mM, ref Gerberick et al., 2004
  Depletion of the lysine peptide: 83.3%

## O=C(NCNC(=O)NC1C(=O)NC(=O)N1CO)NC1C(=O)NC(=O)N1CO (stereo not shown) [Imidazolidinyl urea]
[6]
  Detection as sensitizer in the cysteine peptide depletion assay: not detected

## C=C(C)C(=O)OCC(C)O (stereo not shown) [2-Propenoic acid, 2-methyl-, monoester with 1,2-propanedio]
[6]
  Detection as sensitizer in the cysteine peptide depletion assay: not detected

## O=C/C=C/c1ccccc1 [Cinnamic aldehyde]
[8]
  Adduct formation with cysteine peptide: formed adduct peak with cysteine peptide
[1]; 7-point concentration range, Figure 5A
  Alanine peptide signal, HPLC-TOF-MS: no changes were observed
[3]; at 100 mM, Figure 5B
  Lysine peptide signal, HPLC-TOF-MS: slight decrease
[4]; high concentrations (above 1 mM), area normalized to DMSO, Figure 5A
  Decrease in alanine peptide signal (depletion), RapidFire-MS/MS: > 60%

## CCCCCC [n-Hexane]
[6]; pH 7.5
  Efficacy (% peptide depletion), cysteine peptide: Inactive
  IC50 (M), depletion of cysteine peptide: Inactive
